In general, IC50 refers to the concentration needed to halve the response being measured. A low value points to inhibition by little substance. The term ED50 denotes the midpoint of the dose-response relation.

Consider 17 molecules from ChEMBL document CHEMBL1127609, “Cyclic benzamides as mixed dopamine D2/serotonin 5-HT2 receptor antagonists: potential atypical antipsychotic agents” (J Med Chem, 1994).

SMILES strings stand for the structures.

Experiment [1] deals with T1, 5-hydroxytryptamine receptor 1A (Rattus norvegicus, UniProt P19327).
T1 sequence (P19327 whole entry): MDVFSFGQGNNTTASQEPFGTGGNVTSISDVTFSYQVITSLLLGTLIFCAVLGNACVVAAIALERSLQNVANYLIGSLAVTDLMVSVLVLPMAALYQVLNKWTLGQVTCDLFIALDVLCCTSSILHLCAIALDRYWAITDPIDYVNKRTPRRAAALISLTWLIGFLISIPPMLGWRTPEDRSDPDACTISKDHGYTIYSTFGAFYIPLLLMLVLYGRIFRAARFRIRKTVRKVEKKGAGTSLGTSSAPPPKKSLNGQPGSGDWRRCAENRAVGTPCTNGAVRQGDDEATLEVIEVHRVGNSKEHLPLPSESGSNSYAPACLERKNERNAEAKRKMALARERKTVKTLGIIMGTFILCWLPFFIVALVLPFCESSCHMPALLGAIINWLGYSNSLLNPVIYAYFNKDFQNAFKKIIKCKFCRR
In words: In vitro binding affinity was measured on serotonergic 5-hydroxytryptamine 1A receptor by displacement of [3H]- tetralin. In a few lines:
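Rat hippocampus membranes from male Sprague-Dawley rats, homogenized in 50 mM Tris pH 7.7, preincubated 10 min at 37 °C. Final incubation buffer was 50 mM Tris, 4 mM CaCl2, 10 μM pargyline, 0.1% ascorbic acid, pH 7.4. [3H]-8-OH-DPAT at 0.3 nM final, 30 min at 25 °C, then filtration. Nonspecific binding was defined with 10 μM serotonin.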
For orientation: Displacement assays read how much labelled ligand stays bound in the presence of the test substance.

In experiment [2] the test system is Mus musculus. In words: In vivo the ability to antagonize the apomorphine induced climbing response in mice after peroral administration. The settings on record: po. The format is functional. In a few lines: (§1)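 Male CD-1 mice (20–25 g) were acclimated ≥30 min in wire-mesh cages. Drug in 0.5% methyl cellulose or vehicle was given po 60 min before sc apomorphine HCl 5 mg/kg in 0.0001 N HCl, N = 6/dose group. Climbing and stereotypy were scored every 5 min for 30 min, starting at 5 min. The six scores were averaged and % antagonism taken versus controls. ED50 by Litchfield–Wilcoxon.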

Experiment [3] has as its target Serotonin 2 (5-HT2) receptor (Rattus norvegicus, UniProt P30994+P08909+P14842). In words: In vitro binding affinity was measured on serotonergic 5-hydroxytryptamine 2 receptor by displacement of [3H]- ketanserin. It counts as protein assay.
Experiment [4] concerns Mus musculus. Kind of experiment: In vivo the ability to antagonize the apomorphine induced climbing response in mice. It counts as functional. In a few lines:
as §1

The test system of experiment [5] is Mus musculus. In words: Tested in vivo for their ability to antagonize the apomorphine induced stereotypy response in mice. It counts as functional. The gist of the method: as §1
Experiment [6] deals with Mus musculus. Kind of experiment: Tested in vivo for their ability to induction of catalepsy in mice. The format is functional. The gist of the method: (§2)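 Catalepsy induction was tested in male CD-1 mice (20–25 g). Drug was given in 0.5% methyl cellulose vehicle at 0.5–2.0 mL/100 g. ED50 by Litchfield–Wilcoxon.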
In experiment [7] the test system is Mus musculus. In words: Tested in vivo for their ability to antagonize the apomorphine induced stereotypy response in mice after peroral administration. It counts as functional. The note with it: po. In a few lines:
as §1

Experiment [8] concerns Mus musculus. Kind of experiment: Tested in vivo for their ability to induction of catalepsy in mice after peroral administration. It counts as functional. The note with it: po. In a few lines:
as §2

Regarding `Cc1nn(CCCCN2CCN(c3nsc4ccccc34)CC2)c(=O)c2ccccc12`, the IC50 in experiment [1] turned out to be 3.4 nM; in experiment [3], 0.84 nM. Besides, the 50% effect level in the experiment with Mus musculus [2] (ED50) was put at a dose of 30.4 mg/kg.
As for `O=c1[nH]n(CCCCN2CCN(c3nsc4ccccc34)CC2)c(=O)c2ccccc12`, the concentration for half-maximal inhibition (IC50) in experiment [1] amounted to 2.6 nM; in experiment [3] it was 76 nM. In the experiment with Mus musculus [2], this molecule showed a 50% effective dose (ED50) of over 25 mg/kg.
Turning to `O=C1c2ccccc2CCCN1CCCCN1CCN(c2nsc3ccccc23)CC1`, in the experiment on Mus musculus [4] (Mus musculus, read-out: ED50), the ED50 was over 25 mg/kg. The IC50 in experiment [1] was determined as 4.1 nM; in experiment [3], 4.2 nM.
With `O=c1c2ccccc2[nH]n1CCCCN1CCN(c2nsc3ccccc23)CC1`, the half-inhibitory concentration (IC50) in experiment [1] came out at 350 nM; in experiment [3], 150 nM. The same molecule had a median effective dose (ED50) in the experiment with Mus musculus [2] of over 25 mg/kg.
In the experiment with Mus musculus [4], `O=C1C2CCCCC2C=NN1CCCCN1CCN(c2nsc3ccccc23)CC1` (stereo in doubt; 52) displayed an ED50 of 16.2 mg/kg. The IC50 was found to be 0.82 nM in experiment [1] and 0.76 nM in experiment [3].
Consider `O=C(CCCN1CCC(O)(c2ccc(Cl)cc2)CC1)c1ccc(F)cc1` [HALOPERIDOL], for which the 50% effective dose (ED50) in the experiment with Mus musculus [5] was found to be 0.9 mg/kg; in the experiment on Mus musculus [6], 3 mg/kg.
Consider `O=C1C2CCCCC2C=NN1CCCCN1CCN(c2nsc3ccccc23)CC1` (stereo in doubt; 53), for which the ED50 with Mus musculus [4] (Mus musculus, read-out: ED50) came out at 25 mg/kg. The results for the 50% inhibitory concentration (IC50) in experiment [1] and in experiment [3] were 0.021 nM and 0.38 nM, respectively.
On to `O=C1c2ccccc2S(=O)(=O)N1CCCCN1CCN(c2nsc3ccccc23)CC1`, for which the IC50 in experiment [1] came to 0.4 nM; in experiment [3] it was 1.1 nM. This molecule showed a 50% effective dose (ED50) in the experiment with Mus musculus [2] of 48.7 mg/kg.
Regarding `CCOC(=O)n1c2ccccc2c(=O)n1CCCCN1CCN(c2nsc3ccccc23)CC1`, in the experiment on Mus musculus [4] (Mus musculus, read-out: ED50), the ED50 is over 25 mg/kg. Further, the IC50 came out at 33 nM in experiment [1] and 7.9 nM in experiment [3].
As to `O=c1c2ccccc2sn1CCCCN1CCN(c2nsc3ccccc23)CC1`, the IC50 was found to be 120 nM in experiment [1] and 140 nM in experiment [3]. The molecule also gave a median effective dose (ED50) in the experiment on Mus musculus [2] of over 25 mg/kg.
Consider `O=c1c2ccccc2nnn1CCCCN1CCN(c2nsc3ccccc23)CC1`, for which the half-maximal inhibitory concentration (IC50) was 1.7 nM in experiment [1] and 2.9 nM in experiment [3]. In addition, the values for the ED50 in the experiment on Mus musculus [7], in the experiment on Mus musculus [2] and with Mus musculus [8] were 57.8 mg/kg, 19.1 mg/kg and 252 mg/kg, respectively.
For the molecule `O=c1c2ccccc2ncn1CCCCN1CCN(c2nsc3ccccc23)CC1`, the results for the IC50 in experiment [1] and in experiment [3] were 0.59 nM and 2.3 nM, respectively. This molecule also returned a median effective dose (ED50) in the experiment on Mus musculus [2] of 6.2 mg/kg.
Take `O=c1c2ccccc2cnn1CCCCN1CCN(c2nsc3ccccc23)CC1`: the IC50 stood at 10 nM in experiment [1] and 1.8 nM in experiment [3]. Moreover, the ED50 in the experiment with Mus musculus [7] worked out at 29.8 mg/kg; in the experiment with Mus musculus [2], 9.5 mg/kg; in the experiment on Mus musculus [8] it was 70.4 mg/kg.
For the molecule `O=C1c2ccccc2CN1CCCCN1CCN(c2nsc3ccccc23)CC1`, the median effective dose (ED50) with Mus musculus [4] (Mus musculus, read-out: ED50) is 6.3 mg/kg; in the experiment on Mus musculus [5], 24.7 mg/kg; in the experiment on Mus musculus [6], over 360 mg/kg. The concentration for half-maximal inhibition (IC50) in experiment [1] worked out at 7 nM; in experiment [3] it was 5.1 nM.
Regarding `O=C1Cc2ccccc2C(=O)N1CCCCN1CCN(c2nsc3ccccc23)CC1`, the 50% effective dose (ED50) amounted to 12.2 mg/kg in the experiment with Mus musculus [4] (Mus musculus, read-out: ED50); 40.3 mg/kg with Mus musculus [5]; 133 mg/kg in the experiment with Mus musculus [6]. Moreover, the IC50 was determined as 1.8 nM in experiment [1] and 4.7 nM in experiment [3].
In the case of `O=C1c2ccccc2C(=O)N1CCCCN1CCN(c2nsc3ccccc23)CC1`, in the experiment on Mus musculus [4] (Mus musculus, read-out: ED50), the ED50 was determined as 6.2 mg/kg. For the same molecule, the 50% inhibitory concentration (IC50) is 0.19 nM in experiment [1] and 7.6 nM in experiment [3].
In the case of `O=C1c2ccccc2CCN1CCCCN1CCN(c2nsc3ccccc23)CC1`, in the experiment with Mus musculus [4] (Mus musculus, read-out: ED50), the median effective dose (ED50) came to 16.4 mg/kg. Further, the values for the IC50 in experiment [1] and in experiment [3] were 0.64 nM and 1.9 nM, respectively.
